Screens deposited in PubChem BioAssay by ICCB-Longwood Screening Facility, Harvard Medical School.
LANA-nucl inh: inhibitors of KSHV LANA binding to nucleosomes; z-score (concentration not given with the values); FITC-LANA1-23 / chicken nucleosome fluorescence polarization; active compounds read low; AID 720717; 51,000 compounds, 0.3% hits;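 active = both repeat wells score below -2 in polarization z-score versus plate sample wells, excluding overly bright wells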
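test system = FITC-LANA peptide and chicken nucleosomes | amount = 240 nM purified chicken nucleosomes (480 nM peptide binding sites), final | reagent = 50 nM FITC-LANA1-23 probe | medium = TEN-BT buffer, pH 7.5 | doses = single compound addition by pin transfer, 100 nL per well | timing = 10–45 min, room temperature | detection = fluorescence polarization | repeats = duplicate plates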
BasE inh: BasE siderophore biosynthesis inhibition. inhibition, % (concentration not given with the values). 84,000 compounds, 0.1% hits. purified BasE, fluorescence polarization binding displacement. AID 485350; in the data active = inhibition above about 25%, passing the limit was not always enough
Numbers stand for hits; n = inactive; x = not tested or not shown; ! = not active in a repeat. Shown are actives, neighbours in structure and some others; about 0.3% of the full set was active somewhere.

SMILES	LANA-nucl inh	BasE inh
C=CCN1CCN(C(=O)Cc2cccs2)CC1	n	n
COCCNc1cnn(C23CC4CC(CC(C4)C2C(=O)O)C3)c(=O)c1Cl (centres undefined)	n	n
CCOC(=O)c1c(N(C(C)=O)C(C)=O)n(CCCOC)c2nc3ccccc3nc12	x	n
N#Cc1c(N)[n+]([O-])c2ccccc2[n+]1[O-]	-8.29	n
CC[C@@]1(O)C(=O)OCc2c1cc1n(c2=O)Cc2cc3ccccc3nc2-1	n	n
CC12NC(=O)CN1CCc1ccccc12 (centres undefined)	n	n
O=C(O)c1[nH]c2ccc(Cl)cc2c1CC(=O)N1CCN(Cc2ccccc2)CC1	n	n
C=CCN1C(=O)/C(=C/c2ccco2)C(=O)NC1=S	n	n
CCOc1ccccc1C=C(C#N)C#N	n	n
COc1ccc2c(C)cc(N(C)C3CCN(C)CC3)nc2c1	x	n
N#CCCn1cc(C(=O)O)c(-c2ccc(Cl)cc2)n1	n	n
CCO/N=C/c1c[nH]c2c(CC)cccc12	x	n
CC1(C)CC(C)(O)P(C)(=O)O1 (centres undefined)	x	n
Cn1c(N)c(N2CCNCC2)c(=O)n(C)c1=O	x	n
CCOc1cc(C=C2C(=O)NC(=O)NC2=O)cc(Cl)c1O	-2.4	n
CCC(=O)N1C(C(=O)O)CSC12CCN(C)CC2 (centres undefined)	n	n
C[C@@]12C[C@H](O)CCN1CCc1ccccc12	-2.38	n
CCOc1cc(C=C2C(=O)N(C)C(=S)N(C)C2=O)ccc1OC(C)C(=O)O (centres undefined)	n	n
CCn1cc(C=C2C(=O)NC(=O)NC2=O)c2ccccc21	-3.24	n
CC[n+]1c(-c2ccccc2)c2cc(N)ccc2c2ccc(N)cc21	-6.03	n
CC[C@@]1(O)C(=O)OCc2c1cc1n(c2=O)Cc2cc3c(O)cccc3nc2-1	-3.07!	n
C1=C(c2cccnc2)Nc2ncnn2C1c1cccs1 (centres undefined)	-8.79	n
CN1C(=O)/C(=C/c2ccc(I)o2)C(=O)NC1=S	n	40.8
O=C1NC(=O)C(=Cc2cn(Cc3ccccc3)c3ccccc23)C(=O)N1	x	n
